{"source": "paper PMC7744997", "about": "(Clinical Infectious Diseases: An Official Publication of …, 2020)", "assay": "Laboratory safety in RSV-infected infants", "type": "in vivo, human", "method_in_brief": "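Clinical laboratory tests were run in RSV-infected infants (>1 to ≤24 months) given oral drug or placebo once daily for 7 days. Abnormalities were graded with the DMID Pediatric Toxicity Tables (November 2007 version). Patients were followed for 28 days after randomisation.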"}
{"smiles": "CS(=O)(=O)CCCn1c(Cn2c(=O)n(CC(F)(F)F)c3ccncc32)cc2cc(Cl)ccc21", "note": "[JNJ-53718678]", "values": [{"measurement": "Hemoglobin Grade 1 (treatment-emergent worst toxicity grade)", "setting": "All cohorts, n=37", "result": "2 (5) no. (%)"}, {"measurement": "Hemoglobin Grade 2 (treatment-emergent worst toxicity grade)", "setting": "All cohorts, n=37", "result": "1 (3) no. (%)"}, {"measurement": "Hyperkalemia Grade 1 (treatment-emergent worst toxicity grade)", "setting": "All cohorts, n=37", "result": "10 (27) no. (%)"}, {"measurement": "Hyperkalemia Grade 2 (treatment-emergent worst toxicity grade)", "setting": "All cohorts, n=37", "result": "2 (5) no. (%)"}, {"measurement": "Hypoglycemia Grade 1 (treatment-emergent worst toxicity grade)", "setting": "All cohorts, n=37", "result": "3 (8) no. (%)"}, {"measurement": "Hyponatremia Grade 2 (treatment-emergent worst toxicity grade)", "setting": "All cohorts, n=37", "result": "3 (8) no. (%)"}, {"measurement": "Eosinophils/leukocytes: Above (treatment-emergent nongraded abnormality)", "setting": "All, n=26", "result": "7 (27) no. (%)"}, {"measurement": "Eosinophils/leukocytes: Below (treatment-emergent nongraded abnormality)", "setting": "All, n=26", "result": "1 (4) no. (%)"}, {"measurement": "Lymphocytes/leukocytes: Above (treatment-emergent nongraded abnormality)", "setting": "All, n=26", "result": "6 (23) no. (%)"}, {"measurement": "Lymphocytes/leukocytes: Below (treatment-emergent nongraded abnormality)", "setting": "All, n=26", "result": "1 (4) no. (%)"}, {"measurement": "Monocytes/leukocytes: Above (treatment-emergent nongraded abnormality)", "setting": "All, n=26", "result": "5 (19) no. (%)"}, {"measurement": "Monocytes/leukocytes: Below (treatment-emergent nongraded abnormality)", "setting": "All, n=26", "result": "3 (12) no. (%)"}, {"measurement": "Neutrophils/leukocytes: Above (treatment-emergent nongraded abnormality)", "setting": "All, n=26", "result": "1 (4) no. (%)"}, {"measurement": "Neutrophils/leukocytes: Below (treatment-emergent nongraded abnormality)", "setting": "All, n=26", "result": "6 (23) no. (%)"}, {"measurement": "Urea: Above (treatment-emergent nongraded abnormality)", "setting": "All, n=33", "result": "1 (3) no. (%)"}, {"measurement": "Urea: Below (treatment-emergent nongraded abnormality)", "setting": "All, n=33", "result": "5 (15) no. (%)"}, {"measurement": "Bicarbonate: Above (treatment-emergent nongraded abnormality)", "setting": "All, n=35", "result": "3 (9) no. (%)"}, {"measurement": "Bicarbonate: Below (treatment-emergent nongraded abnormality)", "setting": "All, n=35", "result": "6 (17) no. (%)"}, {"measurement": "Eosinophils: Above (treatment-emergent nongraded abnormality)", "setting": "All, n=35", "result": "7 (20) no. (%)"}, {"measurement": "Eosinophils: Below (treatment-emergent nongraded abnormality)", "setting": "All, n=35", "result": "0 no. (%)"}, {"measurement": "Lymphocytes: Above (treatment-emergent nongraded abnormality)", "setting": "All, n=36", "result": "6 (17) no. (%)"}, {"measurement": "Lymphocytes: Below (treatment-emergent nongraded abnormality)", "setting": "All, n=36", "result": "0 no. (%)"}, {"measurement": "Alkaline phosphatase: Above (treatment-emergent nongraded abnormality)", "setting": "All, n=37", "result": "2 (5) no. (%)"}, {"measurement": "Alkaline phosphatase: Below (treatment-emergent nongraded abnormality)", "setting": "All, n=37", "result": "3 (8) no. (%)"}, {"measurement": "Chloride: Above (treatment-emergent nongraded abnormality)", "setting": "All, n=37", "result": "5 (14) no. (%)"}, {"measurement": "Chloride: Below (treatment-emergent nongraded abnormality)", "setting": "All, n=37", "result": "1 (3) no. (%)"}, {"measurement": "Erythrocytes: Above (treatment-emergent nongraded abnormality)", "setting": "All, n=37", "result": "4 (11) no. (%)"}, {"measurement": "Erythrocytes: Below (treatment-emergent nongraded abnormality)", "setting": "All, n=37", "result": "3 (8) no. (%)"}, {"measurement": "Leukocytes: Above (treatment-emergent nongraded abnormality)", "setting": "All, n=37", "result": "6 (16) no. (%)"}, {"measurement": "Eosinophils/leukocytes: Above (treatment-emergent nongraded abnormality)", "setting": "High (cohorts 1d,2c,3c), n=4", "result": "1 (25) no. (%)"}, {"measurement": "Eosinophils/leukocytes: Below (treatment-emergent nongraded abnormality)", "setting": "High (cohorts 1d,2c,3c), n=4", "result": "0 no. (%)"}, {"measurement": "Lymphocytes/leukocytes: Above (treatment-emergent nongraded abnormality)", "setting": "High (cohorts 1d,2c,3c), n=4", "result": "1 (25) no. (%)"}, {"measurement": "Lymphocytes/leukocytes: Below (treatment-emergent nongraded abnormality)", "setting": "High (cohorts 1d,2c,3c), n=4", "result": "0 no. (%)"}, {"measurement": "Monocytes/leukocytes: Above (treatment-emergent nongraded abnormality)", "setting": "High (cohorts 1d,2c,3c), n=4", "result": "0 no. (%)"}, {"measurement": "Monocytes/leukocytes: Below (treatment-emergent nongraded abnormality)", "setting": "High (cohorts 1d,2c,3c), n=4", "result": "0 no. (%)"}, {"measurement": "Neutrophils/leukocytes: Above (treatment-emergent nongraded abnormality)", "setting": "High (cohorts 1d,2c,3c), n=4", "result": "0 no. (%)"}, {"measurement": "Neutrophils/leukocytes: Below (treatment-emergent nongraded abnormality)", "setting": "High (cohorts 1d,2c,3c), n=4", "result": "0 no. (%)"}, {"measurement": "Bicarbonate: Above (treatment-emergent nongraded abnormality)", "setting": "High (cohorts 1d,2c,3c), n=8", "result": "0 no. (%)"}, {"measurement": "Bicarbonate: Below (treatment-emergent nongraded abnormality)", "setting": "High (cohorts 1d,2c,3c), n=8", "result": "3 (38) no. (%)"}, {"measurement": "Eosinophils: Above (treatment-emergent nongraded abnormality)", "setting": "High (cohorts 1d,2c,3c), n=8", "result": "0 no. (%)"}, {"measurement": "Eosinophils: Below (treatment-emergent nongraded abnormality)", "setting": "High (cohorts 1d,2c,3c), n=8", "result": "0 no. (%)"}, {"measurement": "Alkaline phosphatase: Above (treatment-emergent nongraded abnormality)", "setting": "High (cohorts 1d,2c,3c), n=9", "result": "0 no. (%)"}, {"measurement": "Alkaline phosphatase: Below (treatment-emergent nongraded abnormality)", "setting": "High (cohorts 1d,2c,3c), n=9", "result": "0 no. (%)"}, {"measurement": "Chloride: Above (treatment-emergent nongraded abnormality)", "setting": "High (cohorts 1d,2c,3c), n=9", "result": "0 no. (%)"}, {"measurement": "Chloride: Below (treatment-emergent nongraded abnormality)", "setting": "High (cohorts 1d,2c,3c), n=9", "result": "0 no. (%)"}, {"measurement": "Erythrocytes: Above (treatment-emergent nongraded abnormality)", "setting": "High (cohorts 1d,2c,3c), n=9", "result": "0 no. (%)"}, {"measurement": "Erythrocytes: Below (treatment-emergent nongraded abnormality)", "setting": "High (cohorts 1d,2c,3c), n=9", "result": "1 (11) no. (%)"}, {"measurement": "Hemoglobin Grade 1 (treatment-emergent worst toxicity grade)", "setting": "High (cohorts 1d,2c,3c), n=9", "result": "0 no. (%)"}, {"measurement": "Hemoglobin Grade 2 (treatment-emergent worst toxicity grade)", "setting": "High (cohorts 1d,2c,3c), n=9", "result": "0 no. (%)"}, {"measurement": "Hyperkalemia Grade 1 (treatment-emergent worst toxicity grade)", "setting": "High (cohorts 1d,2c,3c), n=9", "result": "1 (11) no. (%)"}, {"measurement": "Hyperkalemia Grade 2 (treatment-emergent worst toxicity grade)", "setting": "High (cohorts 1d,2c,3c), n=9", "result": "1 (11) no. (%)"}, {"measurement": "Hypoglycemia Grade 1 (treatment-emergent worst toxicity grade)", "setting": "High (cohorts 1d,2c,3c), n=9", "result": "3 (33) no. (%)"}, {"measurement": "Hyponatremia Grade 2 (treatment-emergent worst toxicity grade)", "setting": "High (cohorts 1d,2c,3c), n=9", "result": "1 (11) no. (%)"}, {"measurement": "Leukocytes: Above (treatment-emergent nongraded abnormality)", "setting": "High (cohorts 1d,2c,3c), n=9", "result": "3 (33) no. (%)"}, {"measurement": "Lymphocytes: Above (treatment-emergent nongraded abnormality)", "setting": "High (cohorts 1d,2c,3c), n=9", "result": "1 (11) no. (%)"}, {"measurement": "Lymphocytes: Below (treatment-emergent nongraded abnormality)", "setting": "High (cohorts 1d,2c,3c), n=9", "result": "0 no. (%)"}, {"measurement": "Urea: Above (treatment-emergent nongraded abnormality)", "setting": "High (cohorts 1d,2c,3c), n=9", "result": "0 no. (%)"}, {"measurement": "Urea: Below (treatment-emergent nongraded abnormality)", "setting": "High (cohorts 1d,2c,3c), n=9", "result": "0 no. (%)"}, {"measurement": "Eosinophils/leukocytes: Above (treatment-emergent nongraded abnormality)", "setting": "Low (cohorts 1a,2a,3a), n=9", "result": "2 (22) no. (%)"}, {"measurement": "Eosinophils/leukocytes: Below (treatment-emergent nongraded abnormality)", "setting": "Low (cohorts 1a,2a,3a), n=9", "result": "0 no. (%)"}, {"measurement": "Lymphocytes/leukocytes: Above (treatment-emergent nongraded abnormality)", "setting": "Low (cohorts 1a,2a,3a), n=9", "result": "2 (22) no. (%)"}, {"measurement": "Lymphocytes/leukocytes: Below (treatment-emergent nongraded abnormality)", "setting": "Low (cohorts 1a,2a,3a), n=9", "result": "0 no. (%)"}, {"measurement": "Monocytes/leukocytes: Above (treatment-emergent nongraded abnormality)", "setting": "Low (cohorts 1a,2a,3a), n=9", "result": "2 (22) no. (%)"}, {"measurement": "Monocytes/leukocytes: Below (treatment-emergent nongraded abnormality)", "setting": "Low (cohorts 1a,2a,3a), n=9", "result": "2 (22) no. (%)"}, {"measurement": "Neutrophils/leukocytes: Above (treatment-emergent nongraded abnormality)", "setting": "Low (cohorts 1a,2a,3a), n=9", "result": "0 no. (%)"}, {"measurement": "Neutrophils/leukocytes: Below (treatment-emergent nongraded abnormality)", "setting": "Low (cohorts 1a,2a,3a), n=9", "result": "3 (33) no. (%)"}, {"measurement": "Urea: Above (treatment-emergent nongraded abnormality)", "setting": "Low (cohorts 1a,2a,3a), n=9", "result": "1 (11) no. (%)"}, {"measurement": "Urea: Below (treatment-emergent nongraded abnormality)", "setting": "Low (cohorts 1a,2a,3a), n=9", "result": "1 (11) no. (%)"}, {"measurement": "Bicarbonate: Above (treatment-emergent nongraded abnormality)", "setting": "Low (cohorts 1a,2a,3a), n=11", "result": "1 (9) no. (%)"}, {"measurement": "Bicarbonate: Below (treatment-emergent nongraded abnormality)", "setting": "Low (cohorts 1a,2a,3a), n=11", "result": "0 no. (%)"}, {"measurement": "Alkaline phosphatase: Above (treatment-emergent nongraded abnormality)", "setting": "Low (cohorts 1a,2a,3a), n=12", "result": "1 (8) no. (%)"}, {"measurement": "Alkaline phosphatase: Below (treatment-emergent nongraded abnormality)", "setting": "Low (cohorts 1a,2a,3a), n=12", "result": "0 no. (%)"}]}
